Measured values as given in ChEMBL document CHEMBL3352723, “6-(Hetero)Arylpurine nucleotides as inhibitors of the oncogenic target DNPH1: synthesis, structural studies and cytotoxic activities” (Eur J Med Chem, 2014).
Calls of active or inactive are those of the source. The rule behind the calls is not given here.

Legend:
[1] = Cytotoxicity against human PC3 cells at 10 uM after 72 hrs by MTT assay; conditions: PC-3, 72 h, read-out: INH
[2] = Cytotoxicity against human HL60 cells after 72 hrs by MTT assay; conditions: HL-60, 72 h
[3] = Cytotoxicity against human HCT15 cells at 10 uM after 72 hrs by MTT assay; conditions: HCT-15, 72 h, read-out: INH
[4] = Cytotoxicity against human HCT116 cells after 72 hrs by MTT assay; format: functional, cell-based; conditions: HCT-116, 72 h
How it was run: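 Cells grown in RPMI 1640 with L-glutamine, 10% FCS, penicillin/streptomycin and fungizone at 37 °C under 5% CO2. Seeding was 2000 cells/well for HCT116 and HL60 and 600 for HCT15; compounds added after 24 h in DMSO (1% final). Viable cells read at 490 nm with MTS reagent.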

[5] = system: MCF7; experiment: Cytotoxicity against human MCF7 cells at 10 uM after 72 hrs by MTT assay; conditions: MCF7, 72 h, read-out: INH
[6] = Cytotoxicity against human HCT116 cells at 10 uM after 72 hrs by MTT assay; conditions: HCT-116, 72 h, read-out: INH
[7] = Cytotoxicity against human HCT15 cells after 72 hrs by MTT assay; conditions: HCT-15, 72 h
[8] = Cytotoxicity against human HL60 cells at 10 uM after 72 hrs by MTT assay; conditions: HL-60, 72 h, read-out: INH
[9] = system: HCT-116; conditions: Homo sapiens, 10 uM
[10] = system: PC-3; conditions: Homo sapiens, 10 uM
[11] = system: HL-60; conditions: Homo sapiens, 10 uM
[12] = system: HCT-15; conditions: Homo sapiens, 10 uM

Row | Compound | inhibition at 10 µM [1] | IC50 [2] | inhibition at 10 µM [3] | IC50 [4] | inhibition at 10 µM [5] | inhibition at 10 µM [6] | IC50 [7] | inhibition at 10 µM [8] | inhibition [9] | inhibition [10] | inhibition [11] | inhibition [12]
1 | O=P(O)(O)OC[C@H]1O[C@@H](n2cnc3c(-c4ccccc4)ncnc32)[C@H](O)[C@@H]1O | > 90% | 1700 nM | > 90% | 3200 nM | > 90% | > 90% | 700 nM | > 90% |  |  |  | 
2 | O=P(O)(O)OC[C@H]1O[C@@H](n2cnc3c(-c4cccc(Br)c4)ncnc32)[C@H](O)[C@@H]1O | > 90% | 3900 nM | > 90% |  | > 90% | > 90% | 600 nM | > 90% |  |  |  | 
3 | O=P(O)(O)OC[C@H]1O[C@@H](n2cnc3c(-c4ccoc4)ncnc32)[C@H](O)[C@@H]1O | > 90% | 15400 nM | > 90% | 5500 nM | > 90% | > 90% | 1300 nM | > 90% |  |  |  | 
4 | O=P(O)(O)OC[C@H]1O[C@@H](n2cnc3c(NCc4ccccc4)ncnc32)[C@H](O)[C@@H]1O |  | 5000 nM |  | 7700 nM |  |  | 800 nM |  |  |  |  | 
5 | O=P(O)(O)OC[C@H]1O[C@@H](n2cnc3c(-c4ccc(O)cc4)ncnc32)[C@H](O)[C@@H]1O | > 90% | 500 nM | > 90% | 4100 nM | > 90% | > 90% | 300 nM | > 90% |  |  |  | 
6 | O=P(O)(O)OC[C@H]1O[C@@H](n2cnc3c(-c4ccc5cc[nH]c5c4)ncnc32)[C@H](O)[C@@H]1O | > 90% | 500 nM | > 90% | > 80000 nM | > 90% | > 90% | 1400 nM | > 90% |  |  |  | 
7 | O=P(O)(O)OC[C@H]1O[C@@H](n2cnc3c(-c4ccc(Cl)s4)ncnc32)[C@H](O)[C@@H]1O | > 90% | 6500 nM | > 90% |  | > 90% | > 90% | 1000 nM | > 90% |  |  |  | 
8 | O=P(O)(O)OC[C@H]1O[C@@H](n2cnc3c(-c4cccc(-c5cccc6c5sc5ccccc56)c4)ncnc32)[C@H](O)[C@@H]1O |  |  |  |  | > 90% |  |  |  | inactive | inactive | inactive | inactive
9 | O=C(O)c1ccc(-c2cccc(-c3ncnc4c3ncn4[C@@H]3O[C@H](COP(=O)(O)O)[C@@H](O)[C@H]3O)c2)cc1 |  |  |  |  | > 90% |  |  |  | inactive | inactive | inactive | inactive
